This note sets out measurements from ChEMBL document CHEMBL4376883, “Discovery and Optimization of Small Molecules Targeting the Protein-Protein Interaction of Heat Shock Protein 90 (Hsp90) and Cell Division Cycle 37 as Orally Active Inhibitors for the Treatment of Colorectal Cancer” (J Med Chem, 2020).

The term Kd denotes the free concentration of one partner at which half of the binding sites on the other are occupied at equilibrium, for simple one-to-one binding. A word on the IC50: it is the point on the concentration scale where inhibition reaches its midpoint. Usually logD stands for the decadic logarithm of the distribution of all forms, ionised or not, between an organic phase and buffer at a given pH. The term half-life denotes the time needed for the level to fall by half in the phase considered.

A short description of series [1]: Toxicity in human HCT116 cells xenografted BALB/c mouse assessed as body weight loss at 40 to 80 mg/kg, po administered once daily for 21 days measured at 3 days interval during compound dosing. Particulars: in vivo. It counts as organism-based. Put shortly: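 BALB/c nude mice (6 weeks old) carried flank HCT116 xenografts (1×10^7 cells with Matrigel, 3:1). Dosing started at mean tumor volume 125 mm³: oral 40 or 80 mg/kg daily for 21 days, vehicle 0.9% saline with 5% DMSO. Body weight was recorded every 3 days; n = 6.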

A short description of series [2]: Toxicity in human HCT116 cells xenografted BALB/c mouse assessed as effect on heart at 40 to 80 mg/kg, po administered once daily for 21 days measured post-last dose by H and E staining-based imaging analysis. The format is organism-based. Particulars: in vivo, 504 h. The gist of the method: (§1)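 Same xenograft model in BALB/c nude mice with oral daily dosing at 40 or 80 mg/kg in 5% DMSO/saline for 21 days. After sacrifice, organs were fixed in 4% formaldehyde, paraffin-embedded, sectioned at 4 μm and H&E-stained for light-microscopy imaging.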
For orientation: A xenograft is tissue or cells of one species grown in another, often human tumour cells in immunodeficient mice.

A short description of series [3]: Toxicity in human HCT116 cells xenografted BALB/c mouse assessed as effect on liver at 40 to 80 mg/kg, po administered once daily for 21 days measured post-last dose by H and E staining-based imaging analysis. The format is organism-based. Conditions: in vivo, 504 h. The gist of the method:
as §1

Series [4] is described as follows: Toxicity in human HCT116 cells xenografted BALB/c mouse assessed as effect on kidney at 40 to 80 mg/kg, po administered once daily for 21 days measured post-last dose by H and E staining-based imaging analysis. The format is organism-based. Conditions: in vivo, 504 h. The gist of the method: as §1
Series [5] can be described thus: Toxicity in human HCT116 cells xenografted BALB/c mouse assessed as effect on lung at 40 to 80 mg/kg, po administered once daily for 21 days measured post-last dose by H and E staining-based imaging analysis. The format is organism-based. Particulars: in vivo, 504 h. The gist of the method: as §1
Series [6] is described as follows: Toxicity in human HCT116 cells xenografted BALB/c mouse assessed as effect on spleen at 40 to 80 mg/kg, po administered once daily for 21 days measured post-last dose by H and E staining-based imaging analysis. The format is organism-based. Particulars: in vivo, 504 h. Put shortly: as §1
In series [7] the target is T1, Heat shock protein HSP90 (Homo sapiens, UniProt P07900+P08238). Briefly: Binding affinity to recombinant […] biotinylated-HSP90 N-terminal domain (9 to 236 residues) (unknown origin) expressed in Escherichia coli BL21 (DE3) by biolayer interferometry. The gist of the method: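 Biotinylated Hsp90 (100 µg/mL) loaded onto streptavidin sensors prewetted 10 min in PBS with 0.05% BSA and 0.01% Tween 20. Analyte binding measured at 28 °C. Double reference subtraction applied; data fitted to a 1:1 model with K_D = K_off/K_on.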
For orientation: Biolayer interferometry detects binding as a change in optical thickness at a sensor tip.

Series [8] addresses T1, Heat shock protein HSP90. Briefly: Binding affinity to recombinant […] HSP90 N-terminal domain (9 to 236 residues) (unknown origin) expressed in Escherichia coli BL21 (DE3) by isothermal calorimetric method. Put shortly: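 ITC: 50 µM Hsp90 in the cell and 300 µM compound in the syringe, both in 20 mM Tris-HCl, 150 mM NaCl, pH 7.4. Nineteen injections at 180 s intervals with stirring at 1000 rpm.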

Series [9] concerns HCT-116. Briefly: Antiproliferative activity against human HCT116 cells measured after 72 hrs by CCK8 assay. The format is functional, cell-based. Particulars: HCT-116, 72 h. The gist of the method:
(§2)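 Cells grown in RPMI 1640 with 10% FBS at 37 °C, 5% CO2; STR-authenticated and mycoplasma-checked. Seeded at 3000-5000 cells/well and left 24 h. Serial compound dilutions added for 72 h, with matched DMSO as control. Viability read by CCK8 kit using the standard protocol. IC50 values derived from at least three parallel experiments.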
In general terms: Tetrazolium assays rely on reduction of a dye to a coloured formazan, in cell work by metabolically active cells.

The test system of series [10] is A549. Briefly: Antiproliferative activity against human A549 cells measured after 72 hrs by CCK8 assay. The format is functional, cell-based. Conditions: A549, 72 h. The gist of the method: as §2
The test system of series [11] is L02. Briefly: Cytotoxicity against human L02 cells measured after 72 hrs by CCK8 assay. The format is functional, cell-based. Conditions: L02, 72 h. The gist of the method: as §2
The target of series [12] is T1, Heat shock protein HSP90. Description: Inhibition of recombinant full-length HSP90 ATPase activity N-terminal domain (9 to 236 residues) (unknown origin) expressed in Escherichia coli BL21 (DE3) measured after 1 hr by ADP hunter plus assay.
Series [13] in a line: Distribution coefficient, log D of the compound at pH 7.4 by potentiometric titration method. It counts as physicochemical. Conditions: octanol/water. The gist of the method: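 log D at pH 7.4 measured by potentiometric titration on a Gemini Profiler.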
Series [14] can be described thus: Permeability of the compound at pH 7.4 by PAMPA. The format is ADME. Conditions: read-out: permeability. Put shortly: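 Permeability coefficient (Pe) was measured at pH 7.4 by double-sink PAMPA.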
Series [15] in a line: Stability of the compound in mouse plasma assessed as parent compound remaining at 1 uM measured immediately by LC-MS/MS analysis. The format is ADME, cell-free. Particulars: read-out: Stability. Put shortly: (§3)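 Compound diluted from 10 mM DMSO stock to 1 μM in mouse or human plasma and held at 37 °C in a water bath. Reactions were stopped with acetonitrile at 0, 10, 30, 60 and 90 min. Parent compound was quantified by LC-MS/MS as % remaining.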

A short description of series [16]: Stability of the compound in mouse plasma assessed as parent compound remaining at 1 uM measured after 10 mins by LC-MS/MS analysis. The format is ADME, cell-free. Conditions: read-out: Stability. Put shortly:
as §3

A short description of series [17]: Stability of the compound in mouse plasma assessed as parent compound remaining at 1 uM measured after 30 mins by LC-MS/MS analysis. Conditions: read-out: Stability. It counts as ADME, cell-free. The gist of the method:
as §3

The nature of series [18]: Stability of the compound in mouse plasma assessed as parent compound remaining at 1 uM measured after 60 mins by LC-MS/MS analysis. It counts as ADME, cell-free. Conditions: read-out: Stability. Put shortly:
as §3

Series [19] can be described thus: Stability of the compound in mouse plasma assessed as parent compound remaining at 1 uM measured after 90 mins by LC-MS/MS analysis. It counts as ADME, cell-free. Conditions: read-out: Stability. The gist of the method: as §3
The nature of series [20]: Stability of the compound in human plasma assessed as parent compound remaining at 1 uM measured immediately by LC-MS/MS analysis. The format is ADME, cell-free. Conditions: read-out: Stability. The gist of the method: as §3
Series [21] can be described thus: Stability of the compound in human plasma assessed as parent compound remaining at 1 uM measured after 10 mins by LC-MS/MS analysis. Particulars: read-out: Stability. It counts as ADME, cell-free. Put shortly:
as §3

The nature of series [22]: Stability of the compound in human plasma assessed as parent compound remaining at 1 uM measured after 30 mins by LC-MS/MS analysis. Conditions: read-out: Stability. It counts as ADME, cell-free. The gist of the method: as §3
Series [23] in a line: Stability of the compound in human plasma assessed as parent compound remaining at 1 uM measured after 60 mins by LC-MS/MS analysis. Conditions: read-out: Stability. It counts as ADME, cell-free. The gist of the method: as §3
Series [24] in a line: Stability of the compound in human plasma assessed as parent compound remaining at 1 uM measured after 90 mins by LC-MS/MS analysis. It counts as ADME, cell-free. Conditions: read-out: Stability. The gist of the method:
as §3

Series [25] in a line: Half life in human liver microsomes at 10 uM preincubated for 5 mins followed by NADPH addition by LC-MS/MS analysis. It counts as ADME, Microsome. Put shortly:
(§4)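 Compound at 10 µM preincubated 5 min at 37 °C with human or mouse liver microsomes (0.5 mg/mL) in 100 mM phosphate, pH 7.4. Reaction started with 1 mM NADPH, stopped with cold acetonitrile, centrifuged and analysed by LC-MS/MS.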

The nature of series [26]: Clearance in human liver microsomes at 10 uM preincubated for 5 mins followed by NADPH addition by LC-MS/MS analysis. It counts as ADME, Microsome. Particulars: read-out: CLH. Put shortly: as §4
Series [27] can be described thus: Half life in mouse liver microsomes at 10 uM preincubated for 5 mins followed by NADPH addition by LC-MS/MS analysis. It counts as ADME, Microsome. The gist of the method:
as §4

A short description of series [28]: Clearance in mouse liver microsomes at 10 uM preincubated for 5 mins followed by NADPH addition by LC-MS/MS analysis. Particulars: read-out: CLH. The format is ADME, Microsome. Put shortly: as §4

Where only a bound is given, the exact number is not on record here.

Regarding `Cc1cc(C)c(S(=O)(=O)N(CC(=O)O)c2ccc(Nc3ccnc(N4CCCC4)n3)cc2)c(C)c1.[Cl-].[Na+]`, the Activity result in [1], in series [2], in series [3], in series [4], in series [5] and in series [6] was “Non-Toxic” throughout.

In the case of `Cc1cc(C)c(S(=O)(=O)N(CC(=O)O)c2ccc(Nc3ccnc(N4CCCC4)n3)cc2)c(C)c1`, the Kd in [7] amounted to 7.41 µM; in series [8], 7.81 µM. Also, the IC50 is 10.2 µM in [9], 55.7 µM in series [10], more than 50 µM in [11] and more than 100 µM in series [12]. In addition, the logD in [13] was 1.67. In addition, the Papp in [14] came out at 70.4 ×10⁻⁶ cm/s. In addition, the remaining at 0 min, 1 µM in [15] and in [20] was 100% in each case. Further, the remaining at 10 min, 1 µM in series [16] is 100%; in [21], 101%. Besides, the remaining at 0.5 h, 1 µM amounted to 86% in series [17] and 92% in series [22]. The remaining at 1 h, 1 µM in series [18] was 71%; in [23], 76%. Moreover, the remaining at 1.5 h, 1 µM in series [19] was 59%; in [24], 62%. Further, the values for the half-life at 10 µM in series [25] and in series [27] were 30.4 min and 16.8 min, respectively. Moreover, the figures for the microsomal CLint at 10 µM in series [26] and in [28] were 32.6 µL/min/mg and 59 µL/min/mg, respectively.
